Hits are enriched below; roughly 2% of the tested compounds scored in any of these assays.
CaV13 ICDI inh – Primary screen for inhibitors of IQ motif and Ca2+-dependent inactivation inhibitor domain binding in CACNA1D, Förster resonance energy transfer in living cells, …; HEK cells, CFP/YFP FRET ICDI-IQ, plate reader, 10 min; percent FRET-ratio fall versus neutral wells; inhibition, % at 12.3 µM; 340,000 compounds, 0.098% hits; AID 743397;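 active = mean replicate inhibition of at least 30% and at least 1% of replicates passing that level; inconclusive = only one of the two criteria is met; inactive = neither criterion is met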;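 note: 0% = median of the neutral control wells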
CASP6 VEID inh – inhibitors of human caspase-6; 350,000 compounds, 0.53% hits; purified caspase-6, Z-VEID-R110 cleavage fluorescence; inhibition, % at 12.5 µM;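 active = mean inhibition across replicates at least about 35%, with every replicate also reaching that limit, limit read from the data; inconclusive = only one of the two criteria met; inactive = neither criterion met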;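 note: 0% = median of neutral control wells and 100% = no fluorescence left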
Target sequence (P55212 24-179 limits assumed): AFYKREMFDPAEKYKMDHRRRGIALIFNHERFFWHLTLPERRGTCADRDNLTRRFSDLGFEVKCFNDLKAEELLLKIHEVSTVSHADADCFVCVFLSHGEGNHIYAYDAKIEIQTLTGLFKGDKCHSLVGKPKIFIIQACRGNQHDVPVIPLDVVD
Target sequence (P55212 194-293 limits assumed): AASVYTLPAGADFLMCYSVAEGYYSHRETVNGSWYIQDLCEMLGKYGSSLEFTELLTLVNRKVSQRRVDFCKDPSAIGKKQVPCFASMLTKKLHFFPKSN
DENV2 CPE – DENV2-induced cell death inhibition | DENV2-infected cells, cytopathic effect rescue, plate reader | CPE inhibition, % at 9.99 µM | 350,000 compounds, 1.7% hits | AID 651640; in the data active = CPE inhibition above about 20%, passing the limit was not always enough; inconclusive = no clear call, values can overlap the other calls; tested in BHK-21 cells;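 note: 0% = median of neutral control wells and 100% = median of positive control wells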
FN deposition inh – fibronectin deposition inhibition; AH1F fibroblasts, Alexa488-fibronectin deposition fluorescence, overnight; inhibition, % at 12.6 µM; 350,000 compounds, 0.086% hits; AID 743247;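 active = mean inhibition across replicates of 30% or more, regardless of how many single replicates reach that level; inconclusive = mean under 30% yet at least half of replicates reach 30%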;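 note: positive control wells lacked labelled fibronectin entirely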
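Schedule: 1 h cell adhesion before compound, then overnight fibronectin incubation; test system: AH1F fibroblast monolayer depositing Alexa488-labelled fibronectin into matrix; quantity: 10000 AH1F cells per well; probe or stimulus: fluorescent fibronectin at 24 nM final; signal: fluorescence, ex 485 nm, em 525 nm; evaluation: percent inhibition as loss of matrix-bound fibronectin fluorescence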
Xi reactivation – X-chromosome reactivation activator | activation, % at 7.58 µM | 360,000 compounds, 0.055% hits | XiGFP mouse fibroblasts, % GFP-positive cells imaging, 3 d; cells co-treated with 5-aza-dC sensitizer; scaled so ellipticine positive control = 100%;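 active = mean normalized replicate activation at least 10% and every replicate at or above 10%; inconclusive = only one of the two criteria met; inactive = mean below 10% and not all replicates reach 10%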;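 note: 0% = median of on-plate neutral control wells and 100% = ellipticine 6 µM median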
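material = 68-5-11 XiGFP fibroblast line | medium = DMEM plus 5-aza-dC sensitizer | schedule = 3 days compound exposure | benchmarks = positive control ellipticine, 6 µM final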
Numbers without * were called inactive; ? = inconclusive; · = no result shown.

SMILES | CaV13 ICDI inh | CASP6 VEID inh | DENV2 CPE | FN deposition inh | Xi reactivation
CCOC(=O)C1=C(CS(=O)(=O)c2ccc(C)cc2)NC(=O)NC1c1cc(OC)c(O)c(OC)c1 (stereo not drawn) | -1.5 | 0.2 | 36.6* | -0.9 | 0.0
COc1ccccc1/C=C/C(=O)OCCCN(C)C | -3.7 | -10.3 | -3.7 | -4.0 | 70.6*
Cc1ccc(-n2nnnc2CNC(=O)C(=O)c2c[nH]c3ccccc23)cc1C | 49.0* | 0.6 | -1.1 | -0.5 | 0.2
CO[C@H]1O[C@H](CO)[C@@H](OC(=O)Nc2cccc(F)c2)[C@H](OC(=O)Nc2ccccc2)[C@H]1OC(=O)Nc1ccccc1 | · | 1.5 | 7.2 | · | ·
COc1ccc(Br)cc1/C=C(\C(=O)O)c1ccc(S(=O)(=O)N2CCCCC2)s1 | -2.4 | 36.9* | -9.4 | -9.9 | 0.2
C[C@@H]1CCCCO[C@H](CN(C)S(C)(=O)=O)[C@H](C)CN([C@@H](C)CO)C(=O)c2cc(NC(=O)CCC(F)(F)F)ccc2O1 | · | · | · | · | 0.3
C[C@H]1CN([C@@H](C)CO)C(=O)Cc2cc(NC(=O)Cc3cn(C)c4ccccc34)ccc2O[C@H]1CN(C)Cc1ccc(C(F)(F)F)cc1 | · | -8.2 | -6.1 | -8.2 | 2.6
C=C[C@@H](COC(C)=O)N(Cc1ccccc1[N+](=O)[O-])S(=O)(=O)c1ccc(Br)cc1 | · | 1.6 | -1.2 | · | ·
CC(C)CCn1c(=O)c2ccccc2n2c(CCC(=O)NCC3CCCO3)nnc12 (stereo not drawn) | -3.8 | 38.4* | 4.4 | 0.6 | 0.0
COc1ccc2c3c([nH]c2c1)[C@H](CO)N(C(=O)C1CCC1)CC31CCN(Cc2nccs2)CC1 | · | -4.4 | 40.6* | · | 0.2
CCc1ccc(N=C2NC(=O)/C(=C/c3cc(OC)c(OC)c(OC)c3)S2)cc1 | -5.0 | -1.1 | -6.0 | -3.2 | 0.0
CO[C@H]1CN(C)C(=O)c2cc(NC(=O)Nc3ccccc3Cl)ccc2OC[C@@H](C)NC[C@@H]1C | · | -0.2 | 30.8* | 7.6 | 0.0
Brc1ccc(-c2nnc(-c3cccnc3)o2)cc1 | -4.5 | -1.0 | 81.6* | 1.0 | -0.1
CC(C)NC(=O)Nc1ccc2c(c1)C(=O)N(C)[C@H]1CC[C@@H](CC(=O)NCC3CCCCC3)O[C@H]1CO2 | · | 3.1 | 35.0* | -47.0 | 0.1
COc1ccc(OC)c(CN2C(=O)CN(S(C)(=O)=O)CC2(C)C(=O)NCc2ccccc2)c1 (stereo not drawn) | -15.7 | -0.3 | 32.4* | 10.6 | -0.1
O=C(C[C@H]1C[C@@H]2c3cc(NC(=O)c4cccnc4)ccc3O[C@@H]2[C@@H](CO)O1)NC1CCCC1 | · | 0.0 | -7.7 | -3.2 | 0.2
O=C(NCCCN1CCOCC1)c1ccc2c(c1)N(Cc1cccc(Cl)c1)C(=O)CS2 | -6.9 | -2.0 | -2.4 | 11.8 | 0.1
O=S(=O)(/C(=C/c1ccc(C(F)(F)F)cc1)c1nc2ccccc2[nH]1)c1ccccc1 | -4.7 | · | · | 64.8* | -0.1
CN(C)CC(=O)N1[C@@H](CO)[C@H](c2ccccc2)C12CN(CC1CC1)C2 | · | · | · | -1.8 | 0.0
Cc1cccc(S(=O)(=O)N[C@@H]2CC[C@@H](CCNC(=O)Nc3cc(F)ccc3F)O[C@@H]2CO)c1 | · | -131.5 | 39.1* | -7.2 | 0.5
COc1ccc2c3c([nH]c2c1)[C@@H](CO)N(C(=O)c1ccccn1)CC31CN(C(=O)C2CCCC2)C1 | · | -1.3 | 24.4* | · | 0.4
C[C@H](CO)N1C[C@H](C)[C@H](CN(C)C(=O)c2ccccn2)Oc2ncc(C3=CCCCC3)cc2C1=O | · | -5.3 | 62.1* | -4.3 | 0.1
O=C(Cc1cccc(NC(=O)C2CCCN(C(=O)C3CC3)C2)c1)Nc1ccc(C(=O)N2CCOCC2)cc1 (stereo not drawn) | -6.4 | -0.1 | -4.9 | 3.6 | -0.1
C[C@@H]1CN([C@@H](C)CO)C(=O)Cc2cc(NS(=O)(=O)c3cn(C)cn3)ccc2O[C@H]1CN(C)Cc1ccc(C(=O)Nc2ccccc2N)cc1 | · | -1.2 | 106.6* | -13.4 | -0.1
O=C(c1ccc(F)cc1)N1CC(=O)N2[C@H](C1)[C@@H](c1ccc(C#Cc3ccc(F)cc3)cc1)[C@@H]2CO | · | -1.4 | 12.6 | · | 0.1
O=C(C[C@H]1CC[C@@H]2[C@H](COC[C@H](O)CN2CC2CCOCC2)O1)N1CCOCC1 | · | -3.2 | 48.8* | -8.6 | 0.2
